From PMC3346673 (Toxicological and environmental chemistry, 2012)
Values joined by “and” are separate entries in the source; they are usually repeats but may differ in a detail not shown here. Equal values may be shown once. Read-outs that look alike come from different tables or passages of the source.

How the values were obtained:
[1] = tested on: rats; assay: Oral up/down LD-50 determination, gavage in corn oil; assay type: in vivo, rat (Wistar)
Summary of the method: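 Up/down design in 3 female Wistar rats (206–208 g). Test compound was suspended in corn oil and given by gavage, three times daily to reach the top level. Testing stopped at 5 g kg−1 body weight.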

[2] = Endotoxin activity; conditions: 1 mg mL^−1, tested undiluted to 1:512 dilution
[3] = tested on: Salmonella typhimurium strains TA1537, TA98, TA100, and TA1535; assay: Ames test for mutagenic activity; assay type: cell-based; conditions: reversion of mutations in the histidine operon
[4] = tested on: Escherichia coli strain WP2 uvrA; assay: Ames test for mutagenic activity; assay type: cell-based; conditions: reversion of mutations in the tryptophan operon
[5] = Oxygen radical absorbance capacity; conditions: Trolox equivalency
[6] = Hydroxyl radical absorbance capacity; conditions: Trolox equivalency
[7] = Metabolic profiling with human liver microsomes; assay type: in vitro ADME; conditions: incubation with human liver microsomes, MS identification
Summary of the method: (§1)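 Test compound incubated with human or rat liver microsomes. Products separated by HPLC and identified by electrospray MS and MS:MS, using information-dependent acquisition on the parent ion, enhanced product ion scans, and linear ion trap scanning of trapped fragments.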

[8] = Metabolic profiling with rat liver microsomes; assay type: in vitro ADME; conditions: incubation with rat liver microsomes, MS identification
Summary of the method: as §1

[9] = Plasma clearance after intravenous dosing; assay type: in vivo, rat (Sprague-Dawley)
Summary of the method: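 Male Sprague-Dawley rats received 1 mg kg−1 test compound intravenously. Plasma levels were measured by the biodistribution LC-MS:MS method: heparinised, chilled plasma, DTT reduction, then reversed-phase ammonium formate/acetonitrile gradient with ESI MRM detection.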

[10] = Oral absorption, plasma pharmacokinetics after oral gavage; assay type: in vivo, rat (Sprague-Dawley); conditions: for Tmax / half-life: male, Sprague-Dawley, rat, plasma, po
[11] = tested on: rats injected with HgCl2; assay type: in vivo, rat (Harlan Sprague-Dawley); conditions: for mercury concentration in feces / mercury concentration in urine: 5 day collection, mean ± SEM
Summary of the method: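 Mature male Harlan Sprague-Dawley rats (389–397 g), four groups of six, housed in pairs. HgCl2 was given sc at 4.06 mg kg−1 in saline under brief isoflurane. Test compound (42.3 mg kg−1, DMSO plus PBS) was given sc 20–30 min later. Non-recipients got saline, so each rat had two injections. Rats were weighed before treatment and before day-6 sacrifice; organs were blotted and weighed. Behaviour was recorded.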

[12] = tested on: rats injected with lethal doses of mercury chloride; assay: Survival of young rats after lethal doses of mercury chloride; assay type: in vivo, rat (Sprague-Dawley)
Summary of the method: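 Thirty-six young male Sprague-Dawley rats (225–245 g) were split into three groups of 12. They received HgCl2 sc under the right abdominal skin at 1.0, 2.0 or 14 mg kg−1. Six per group then got test compound sc on the left side 20–25 min later in isotonic 25% DMSO:75% PBS: 528 micromoles for the two lower doses, 880 micromoles for the top dose.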

[13] = Solubility and stability of NBMI and its Hg complex; assay type: physicochemical
[14] = tested on: aortic endothelial membranes in culture; conditions: aortic endothelial membranes in culture ref Secor et al. 2011; cited from earlier work
[15] = iv 1 mg kg^−1, individual rats 1-3
[16] = iv 1 mg kg^−1, plasma, individual rats 1-3
[17] = Group 2 NBMI only, sc 42.3 mg kg^−1, mean ± St Dev
[18] = Group 4 HgCl2 (4.06 mg kg^−1 sc) + NBMI (42.3 mg kg^−1 sc), mean ± St Dev

Structure (SMILES): O=C(NCCS)c1cccc(C(=O)NCCS)c1 [NBMI, N,N′-bis(2-mercaptoethyl)isophthalamide]
- LD-50 ([1]; oral gavage in corn oil, female Wistar rats): > 5 g kg^−1 body weight
- signs of toxicity in LD-50 study ([1]; up to 5 g NBMI kg^−1 body weight, gavaged 3 times daily): no death or other signs of toxicity with the exception of some diarrhea
- endotoxin content [2]: less than one
- mutagenicity, Ames analysis [3]: non-mutagenic
- mutagenicity, Ames analysis [4]: non-mutagenic
- ORAC score [5]: 199,000 Trolox units 100g^−1
- HORAC score [6]: 299,000 Trolox units 100g^−1
- metabolites detected [7]: only two NBMI modified structures
- metabolites detected [8]: only two NBMI modified structures
- clearance relative to liver blood flow of a typical rat (3.3 L hr^−1 kg^−1) ([9]; iv 1 mg kg^−1): approximately 30%
- Plasma concentration ([9]; iv 1 mg kg^−1, 0.083 hr, individual rats 1-3): 535 ng/mL and 423 ng/mL
- Plasma concentration ([9]; iv 1 mg kg^−1, 0.25 hr, individual rats 1-3): 320 ng/mL and 254 ng/mL
- Plasma concentration ([9]; iv 1 mg kg^−1, 0.5 hr, individual rats 1-3): 228 ng/mL and 203 ng/mL
- Plasma concentration ([9]; iv 1 mg kg^−1, 1 hr, individual rats 1-3): 155 ng/mL and 124 ng/mL
- Plasma concentration ([9]; iv 1 mg kg^−1, 3 hr, individual rats 1-3): 84.1 ng/mL and 63.1 ng/mL
- Plasma concentration ([9]; iv 1 mg kg^−1, 6 hr, individual rats 1-3): 32.7 ng/mL and 28.9 ng/mL
- Plasma concentration ([9]; iv 1 mg kg^−1, 24 hr, individual rats 1-3): 6.6 ng/mL and 8.84 ng/mL and 3.7 ng/mL
- Co, maximum plasma concentration extrapolated to t=0 [9, 15]: 633 ng/mL and 691 ng/mL and 545 ng/mL
- Vss, steady state volume of distribution [9, 15]: 7.2 L/kg and 7.3 L/kg
- Co, maximum plasma concentration extrapolated to t=0 ([9]; iv 1 mg kg^−1, mean): 623 ng/mL
- CL, clearance [9, 16]: 15.2 mL/min/kg and 21 mL/min/kg
- t1/2, half-life [9, 16]: 7.28 h and 5.42 h
- concentration at 24 hr ([9]; male, Sprague-Dawley, rat, plasma, iv, 1 mg kg^−1, Plasma concentration, iv 1 mg kg^−1, 24 hr, mean): 6.38 ng/mL
- clearance ([9]; male, Sprague-Dawley, rat, plasma, iv, 1 mg/kg, CL, clearance, iv 1 mg kg^−1, plasma, mean): 16.8 mL/min/kg
- Vd ([9]; male, Sprague-Dawley, rat, plasma, iv, 1 mg/kg, Vss, steady state volume of distribution, iv 1 mg kg^−1, mean): 6.7 L/kg
- half-life ([9]; male, Sprague-Dawley, rat, plasma, iv, 1 mg/kg, t1/2, half-life, iv 1 mg kg^−1, plasma, mean): 6.18 h
- Tmax ([10]; 7 mg/kg): 2.3 ± 1.2 h
- half-life ([10]; 7 mg/kg): 5.47 ± 1.75 h
- Tmax ([10]; 35 mg/kg): 2.3 ± 1.2 h
- half-life ([10]; 35 mg/kg): 5.6 ± 1.02 h
- absorbance of NBMI into plasma from oral dose ([10]; oral 7 mg kg^−1, estimated against iv 1 mg kg^−1): 13 ± 5.9%
- absorbance of NBMI into plasma from oral dose ([10]; oral 35 mg kg^−1, estimated against iv 1 mg kg^−1): 15 ± 3.6%
- Body Mass Post Treatment [11, 17]: 374.4 ± 27.7 g
- Organ Mass Brain (Post Treatment) [11, 17]: 1.85 ± 0.04 g
- Organ Mass Kidney (Post Treatment) [11, 17]: 2.80 ± 0.56 g
- Organ Mass Liver (Post Treatment) [11, 17]: 11.7 ± 1.8 g
- clinically observed toxic effects ([11]; Group 4 Hg + NBMI versus Hg Only): exhibited no signs of discomfort
- Body Mass Post Treatment [11, 18]: 356.9 ± 46.8 g
- Organ Mass Brain (Post Treatment) [11, 18]: 1.88 ± 0.10 g
- Organ Mass Kidney (Post Treatment) [11, 18]: 3.88 ± 0.69 g
- Organ Mass Liver (Post Treatment) [11, 18]: 11.0 ± 2.1 g
- mercury concentration in feces ([11]; Hg and NBMI group): 23447±4877 Ppb
- mercury concentration in urine ([11]; Hg and NBMI group): 242±52.7 Ppb
- mercury concentration in feces ([11]; NBMI Only group): 110±30 Ppb
- mercury concentration in urine ([11]; NBMI Only group): 0.30±0.1 Ppb
- effect on organ mercury levels ([11]; single sc dose of NBMI, organs 5-6 days after injection): did not reduce the mercury levels in the organs
- PERCENT SURVIVAL ([12]; HgCl2 1 mg kg^−1 sc, NBMI 528 micromoles (150 mg) kg^−1 sc, 0 hrs): 100%
- PERCENT SURVIVAL ([12]; HgCl2 1 mg kg^−1 sc, NBMI 528 micromoles (150 mg) kg^−1 sc, 6 hrs): 100%
- PERCENT SURVIVAL ([12]; HgCl2 1 mg kg^−1 sc, NBMI 528 micromoles (150 mg) kg^−1 sc, 12 hrs): 100%
- PERCENT SURVIVAL ([12]; HgCl2 1 mg kg^−1 sc, NBMI 528 micromoles (150 mg) kg^−1 sc, 24 hrs): 100%
- PERCENT SURVIVAL ([12]; HgCl2 1 mg kg^−1 sc, NBMI 528 micromoles (150 mg) kg^−1 sc, 48 hrs): 100%
- PERCENT SURVIVAL ([12]; HgCl2 1 mg kg^−1 sc, NBMI 528 micromoles (150 mg) kg^−1 sc, 72 hrs): 100%
- PERCENT SURVIVAL ([12]; HgCl2 2 mg kg^−1 sc, NBMI 528 micromoles (150 mg) kg^−1 sc, 0 hrs): 100%
- PERCENT SURVIVAL ([12]; HgCl2 2 mg kg^−1 sc, NBMI 528 micromoles (150 mg) kg^−1 sc, 6 hrs): 100%
- PERCENT SURVIVAL ([12]; HgCl2 2 mg kg^−1 sc, NBMI 528 micromoles (150 mg) kg^−1 sc, 12 hrs): 100%
- PERCENT SURVIVAL ([12]; HgCl2 2 mg kg^−1 sc, NBMI 528 micromoles (150 mg) kg^−1 sc, 24 hrs): 100%
- PERCENT SURVIVAL ([12]; HgCl2 2 mg kg^−1 sc, NBMI 528 micromoles (150 mg) kg^−1 sc, 48 hrs): 100%
- PERCENT SURVIVAL ([12]; HgCl2 2 mg kg^−1 sc, NBMI 528 micromoles (150 mg) kg^−1 sc, 72 hrs): 100%
- PERCENT SURVIVAL ([12]; HgCl2 14 mg kg^−1 sc, NBMI 880 micromoles (250 mg) kg^−1 sc, 0 hrs): 100%
- PERCENT SURVIVAL ([12]; HgCl2 14 mg kg^−1 sc, NBMI 880 micromoles (250 mg) kg^−1 sc, 6 hrs): 100%
- PERCENT SURVIVAL ([12]; HgCl2 14 mg kg^−1 sc, NBMI 880 micromoles (250 mg) kg^−1 sc, 12 hrs): 100%
- PERCENT SURVIVAL ([12]; HgCl2 14 mg kg^−1 sc, NBMI 880 micromoles (250 mg) kg^−1 sc, 24 hrs): 100%
- PERCENT SURVIVAL ([12]; HgCl2 14 mg kg^−1 sc, NBMI 880 micromoles (250 mg) kg^−1 sc, 48 hrs): 67%
- PERCENT SURVIVAL ([12]; HgCl2 14 mg kg^−1 sc, NBMI 880 micromoles (250 mg) kg^−1 sc, 72 hrs): 67%
- condition of the surviving rats on long term observation ([12]; surviving 16 rats from all groups observed for three months): No adverse effects were noted
- solubility in 95% ethanol or dimethylsulfoxide (DMSO) [13]: readily dissolves
- solubility in water [13]: water insoluble
- prevention of damage induced by mercury exposure [14]: very effective prevention of the damage induced by mercury exposure
- toxicity on membrane integrity [14]: no toxicity on membrane integrity
